Measured values published in ChEMBL document CHEMBL2010670, “Discovery of a clinical stage multi-kinase inhibitor sodium (E)-2-{2-methoxy-5-[(2',4',6'-trimethoxystyrylsulfonyl)methyl]phenylamino}acetate (ON 01910.Na): synthesis, structure-activity relationship, and biological activity” (J Med Chem, 2011).
Active and inactive are the calls of the source. The calls are words filed in the database; no cut-off is given here.

Experiments:
[1] = tested on: DU-145; assay: Cell cycle arrest in human DU145 cells assessed as accumulation of cells containing subG1 content of DNA at 0.1 to 1 uM after 24 hrs by propidium iodide staining-based flow cytometric analysis; type: functional
Procedure, shortened: (§1)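 DMEM with 10% FBS; 1.0 × 10⁶ cells/dish, treated 24 h after plating and harvested 24 h after treatment. Trypsinized cells were pooled with floating cells, PBS-washed and fixed in ice-cold 70% ethanol for ≥24 h. Cells were stained with propidium iodide plus RNase A for 30 min at 37 °C. DNA content was read by flow cytometry with cell-cycle modelling.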

[2] = tested on: DU-145; assay: Cell cycle arrest in human DU145 cells assessed as accumulation of cells in G2/M phase after 24 hrs by propidium iodide staining-based flow cytometric analysis; type: functional; procedure, shortened: as §1
[3] = tested on: DU-145; assay: Induction of apoptosis in human DU145 cells assessed as PARP1 cleavage at 0.25 to 5 uM after 48 hrs by Western blot analysis; type: functional, cell-based
Procedure, shortened: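 DU145 or HFL-1 cells plated at 3.0 × 10⁶ per […], treated 24 h later with DMSO or compound for 48 h. Frozen pellets lysed in 1% NP40/PBS with protease inhibitors. Equal protein run on 10% SDS-PAGE, transferred to nitrocellulose, probed with anti-PARP antibody, ECL detection.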

[4] = tested on: A549; assay: Induction of apoptosis in human A549 cells assessed as caspase 3/7 activity at 0.25 uM after 24 hrs by luminescence assay; type: functional, cell-based
Procedure, shortened: (§2)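 A549 cells seeded at 3,600 cells/well in DMEM + 10% FBS, adhered overnight at 37 °C, then exposed to varying compound concentrations or DMSO for 24 h. Viability read first as fluorescence 3 h after CellTiter-Blue addition. Caspase-Glo 3/7 was then added to the same wells, developed 2 h at room temperature, and luminescence read; n=3.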

[5] = tested on: A549; assay: Induction of apoptosis in human A549 cells assessed as cell viability at 0.25 uM after 24 hrs by fluorescence assay; type: functional, cell-based; procedure, shortened: as §2
[6] = Cytotoxicity against human RF48 cells after 96 hrs by trypan blue exclusion assay; type: functional, cell-based; details: RF48, 96 h
Procedure, shortened: (§3)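 Cells grown in DMEM or RPMI with 10% FBS and 1 unit/mL penicillin-streptomycin, seeded at 1.0 × 10⁵ cells/mL/well in 6-well dishes; compound added 24 h later at various concentrations. After 96 h of treatment, viable cells counted by trypan blue exclusion in duplicate wells; dose-response end point.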

[7] = Cytotoxicity against human MES-SA cells assessed as cell viability after 96 hrs by trypan blue exclusion; type: functional, cell-based
Procedure, shortened: (§4)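 Cells grown in DMEM or RPMI with 10% FBS and penicillin-streptomycin, seeded at 1.0 × 10⁵ cells/mL/well in 6-well dishes. Compound added at a range of concentrations 24 h after seeding. Viable cells counted by trypan blue exclusion from duplicate wells after 96 h of exposure; dose-response end point.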

[8] = tested on: DLD-1; assay: Cytotoxicity against human DLD1 cells after 96 hrs by trypan blue exclusion assay; type: functional, cell-based; details: DLD-1, 96 h; procedure, shortened: as §4
[9] = tested on: T47D; assay: Cytotoxicity against human T47D cells after 96 hrs by trypan blue exclusion assay; type: functional, cell-based; procedure, shortened: as §3
[10] = tested on: SW480; assay: Cytotoxicity against human SW480 cells after 96 hrs by trypan blue exclusion assay; type: functional, cell-based; details: SW480, 96 h; procedure, shortened: as §3
[11] = Cytotoxicity against human […] cells after 96 hrs by trypan blue exclusion assay; type: functional, cell-based; procedure, shortened: as §3
[12] = Cytotoxicity against human Z138C cells after 96 hrs by trypan blue exclusion assay; type: functional, cell-based; procedure, shortened: as §3
[13] = tested on: Raji; assay: Cytotoxicity against human Raji cells after 96 hrs by trypan blue exclusion assay; type: functional, cell-based; procedure, shortened: as §3
[14] = tested on: NCI-H417; assay: Cytotoxicity against human NCI-N417 cells after 96 hrs by trypan blue exclusion assay; type: functional, cell-based; details: NCI-H417, 96 h; procedure, shortened: as §4
[15] = tested on: COLO 205; assay: Cytotoxicity against human COLO205 cells after 96 hrs by trypan blue exclusion assay; type: functional, cell-based; details: COLO 205, 96 h; procedure, shortened: as §4
[16] = tested on: OPM-2; assay: Cytotoxicity against human OPM2 cells after 96 hrs by trypan blue exclusion assay; type: functional, cell-based; details: OPM-2, 96 h; procedure, shortened: as §4
[17] = tested on: A549; assay: Cytotoxicity against human A549 cells after 96 hrs by trypan blue exclusion assay; type: functional, cell-based; details: A549, 96 h; procedure, shortened: as §4
[18] = Cytotoxicity against human COLO320 cells after 96 hrs by trypan blue exclusion assay; type: functional, cell-based; details: COLO 320, 96 h; procedure, shortened: as §4
[19] = tested on: OVCAR-3; assay: Cytotoxicity against human OVCAR3 cells after 96 hrs by trypan blue exclusion assay; type: functional, cell-based; details: OVCAR-3, 96 h; procedure, shortened: as §4
[20] = tested on: K562; assay: Cytotoxicity against human K562 cells after 96 hrs by trypan blue exclusion assay; type: functional, cell-based; details: Homo sapiens, K562, 96 h; procedure, shortened: as §4
[21] = Cytotoxicity against human U87 cells after 96 hrs by trypan blue exclusion assay; type: functional, cell-based, U-87MG ATCC; details: U-87 MG; procedure, shortened: as §3
[22] = Cytotoxicity against human NAMALWA cells after 96 hrs by trypan blue exclusion assay; type: functional, cell-based; details: NAMALVA; procedure, shortened: as §4
[23] = tested on: NCI-H1975; assay: Cytotoxicity against human NCI-H1975 cells after 96 hrs by trypan blue exclusion assay; type: functional, cell-based; details: NCI-H1975, 96 h; procedure, shortened: as §4
[24] = tested on: CEM/C2; assay: Cytotoxicity against multidrug-resistant human CEM/C2 cells assessed as cell viability after 96 hrs by trypan blue exclusion; type: functional, cell-based; details: CEM/C2, 96 h; procedure, shortened: as §3
[25] = tested on: DU-145; assay: Cytotoxicity against human DU145 cells after 96 hrs by trypan blue exclusion assay; type: functional, cell-based; details: Homo sapiens, DU-145, 96 h; procedure, shortened: as §4
[26] = tested on: LP-1; assay: Cytotoxicity against human LP-1 cells after 96 hrs by trypan blue exclusion assay; type: functional, cell-based; details: LP-1, 96 h; procedure, shortened: as §4
[27] = tested on: NCI-H157; assay: Cytotoxicity against human NCI-H157 cells after 96 hrs by trypan blue exclusion assay; type: functional, cell-based; details: NCI-H157, 96 h; procedure, shortened: as §4
[28] = Cytotoxicity against human RF1 cells after 96 hrs by trypan blue exclusion assay; type: functional, cell-based; details: RF1, 96 h; procedure, shortened: as §3
[29] = Cytotoxicity against multidrug-resistant human 2008/17/4 cells assessed as cell viability after 96 hrs by trypan blue exclusion; type: functional, cell-based; procedure, shortened: as §3
[30] = tested on: PC-3; assay: Cytotoxicity against human PC3 cells after 96 hrs by trypan blue exclusion assay; type: functional, cell-based; details: PC-3, 96 h; procedure, shortened: as §4
[31] = tested on: CCRF-CEM; assay: Cytotoxicity against human CEM cells assessed as cell viability after 96 hrs by trypan blue exclusion; type: functional, cell-based; procedure, shortened: as §4
[32] = tested on: MCF7; assay: Cytotoxicity against human MCF7 cells after 96 hrs by trypan blue exclusion assay; type: functional, cell-based; details: MCF7, 96 h; procedure, shortened: as §4
[33] = tested on: U-266; assay: Cytotoxicity against human U266 cells after 96 hrs by trypan blue exclusion assay; type: functional, cell-based; details: U-266, 96 h; procedure, shortened: as §3
[34] = tested on: HCT-116; assay: Cytotoxicity against human HCT116 cells after 96 hrs by trypan blue exclusion assay; type: functional, cell-based; details: HCT-116, 96 h; procedure, shortened: as §4
[35] = Cytotoxicity against human GRANTA-519 cells after 96 hrs by trypan blue exclusion assay; type: functional, cell-based; details: Granta-519, 96 h; procedure, shortened: as §4
[36] = tested on: HCT-15; assay: Cytotoxicity against human HCT15 cells after 96 hrs by trypan blue exclusion assay; type: functional, cell-based; details: HCT-15, 96 h; procedure, shortened: as §4
[37] = Cytotoxicity against multidrug-resistant human MES-SA/Dx5 cells assessed as cell viability after 96 hrs by trypan blue exclusion; type: functional, cell-based; details: MES-SA/Dx5, 96 h; procedure, shortened: as §3
[38] = tested on: AGS; assay: Cytotoxicity against human AGS cells after 96 hrs by trypan blue exclusion assay; type: functional, cell-based; procedure, shortened: as §4
[39] = tested on: NCI-H187; assay: Cytotoxicity against human NCI-H187 cells after 96 hrs by trypan blue exclusion assay; type: functional, cell-based; details: NCI-H187, 96 h; procedure, shortened: as §4
[40] = tested on: Daudi; assay: Cytotoxicity against human Daudi cells after 96 hrs by trypan blue exclusion assay; type: functional, cell-based; procedure, shortened: as §4
[41] = tested on: SK-BR-3; assay: Cytotoxicity against human SKBR3 cells after 96 hrs by trypan blue exclusion assay; type: functional, cell-based; details: SK-BR-3, 96 h; procedure, shortened: as §3
[42] = tested on: MIA PaCa-2; assay: Cytotoxicity against human MIAPaCa2 cells after 96 hrs by trypan blue exclusion assay; type: functional, cell-based; details: MIA PaCa-2, 96 h; procedure, shortened: as §4
[43] = tested on: 2008; assay: Cytotoxicity against human 2008 cells assessed as cell viability after 96 hrs by trypan blue exclusion; type: functional, cell-based; details: Homo sapiens, 2008, 96 h; procedure, shortened: as §4
[44] = tested on: BT-20; assay: Cytotoxicity against human BT20 cells after 96 hrs by trypan blue exclusion assay; type: functional, cell-based; details: BT-20, 96 h; procedure, shortened: as §4
[45] = tested on: BT-474; assay: Cytotoxicity against human BT474 cells after 96 hrs by trypan blue exclusion assay; type: functional, cell-based; details: BT-474, 96 h; procedure, shortened: as §4
[46] = tested on: MOLT-4; assay: Cytotoxicity against human MOLT4 cells after 96 hrs by trypan blue exclusion assay; type: functional, cell-based; details: MOLT-4, 96 h; procedure, shortened: as §4

COc1cc(OC)c(/C=C/S(=O)(=O)Cc2ccc(OC)c(NCC(=O)O)c2)c(OC)c1
Activity [1]: Active | Activity [2]: Dose-dependent effect | Activity [3]: Active | Activity [4]: Active | Activity [5]: Active

COc1cc(OC)c(/C=C/S(=O)(=O)Cc2ccc(OC)c(N)c2)c(OC)c1
IC50 [6]: 1 nM | IC50 [7]: 4 nM | IC50 [8]: 5 nM | IC50 [9]: 3 nM | IC50 [10]: 5 nM | IC50 [11]: 3 nM | IC50 [12]: 3 nM | IC50 [13]: 2 nM | IC50 [14]: 3 nM | IC50 [15]: 5 nM | IC50 [16]: 3 nM | IC50 [17]: 3 nM | IC50 [18]: 3 nM | IC50 [19]: 3 nM | IC50 [20]: 2.5 nM | IC50 [21]: 3 nM | IC50 [22]: 5 nM | IC50 [23]: 3 nM | IC50 [24]: 10 nM | IC50 [25]: 4 nM | IC50 [26]: 3 nM | IC50 [27]: 4 nM | IC50 [28]: 2 nM | IC50 [29]: 3 nM | IC50 [30]: 6 nM | IC50 [31]: 10 nM | IC50 [32]: 1 nM | IC50 [33]: 3 nM | IC50 [34]: 3 nM | IC50 [35]: 3 nM | IC50 [36]: 3 nM | IC50 [37]: 4 nM | IC50 [38]: 3 nM | IC50 [39]: 4 nM | IC50 [40]: 3 nM | IC50 [41]: 3 nM | IC50 [42]: 3 nM | IC50 [43]: 3 nM | IC50 [44]: 30 nM | IC50 [45]: 2 nM | IC50 [46]: 4 nM
